Source: PMC11249109 (Drug Design, Development and Therapy, 2024)
pIC50: −log10 of the molar value. Values joined by “and” are separate entries in the source; they are usually repeats but may differ in a detail not shown here. Equal values may be shown once. Read-outs that look alike come from different tables or passages of the source.

Key:
[1] = rats
[2] = Detection of panduratin A metabolites by QTOF LCMS in plasma, urine and feces; assay type: in vivo, Male Wistar rats; conditions: rats
Outline: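 Male Wistar rats (fasted 12 h) received 4.5 mg/kg test compound i.v. via the lateral tail vein in 50% DMSO. Plasma came from tail-vein blood spun at 5000 g, 10 min, 4°C. Urine and feces were collected in metabolic cages at 0–24 and 24–72 h. Samples were methanol-precipitated and run on QTOF LC-MS with a C18 column at 35 °C and a 0.1% formic acid water/acetonitrile gradient.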

SARS-CoV-2 = conditions: read-out: IC50, anti-SARS-CoV-2 activity; Vero E6 cells; cited from earlier work
[3] = Percentage recovery of unchanged panduratin A in urine and feces; assay type: in vivo, Male Wistar rats; conditions: rats
Outline: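 Male Wistar rats (n=5/group, fasted 12 h) were dosed with 4.5 mg/kg i.v. (tail vein) or 45 mg/kg oral pure compound, both in 50% DMSO. Urine and feces were collected in metabolic cages at 0–24 and 24–72 h. Feces were bead-homogenised in methanol. Samples were precipitated with methanol containing glycyrrhizin as internal standard and quantified by negative-ESI triple-quadrupole LC-MS (calibration 0.98–1000 μg/L). Recovery is the amount excreted divided by the dose.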

Nitric oxide = conditions: read-out: IC50, nitric oxide inhibition; cited from earlier work
HIV-1 protease = conditions: read-out: IC50, HIV-1 protease activity; cited from earlier work
[4] = low solubility but high permeability; cited from earlier work
prostaglandin E2 = conditions: read-out: IC50, prostaglandin E2 inhibition; cited from earlier work
[5] = 45 mg/kg as panduratin A p.o., IC50 from ref 7
[6] = intravenous administration, 0–72 h

With COc1cc(O)c(C(=O)[C@@H]2[C@H](CC=C(C)C)C(C)=CC[C@H]2c2ccccc2)c(O)c1 [Panduratin A] the “plasma concentration after 72 h” value ([1]; 4.5 mg/kg i.v.) was 500 ng/mL, the “Cmax of panduratin A relative to in vitro anti-SARS-CoV-2 IC50” value [1, 5] was “approximately 15 fold” and the “minimum plasma concentration at 24 h relative to in vitro anti-SARS-CoV-2 IC50” value [1, 5] was “approximately 10 fold”. For the same molecule, the “plasma concentration after 72 h” value ([1]; 45 mg/kg as panduratin A single p.o.) was 500 ng/mL, the “glucuronidation form of panduratin A” value [2] was “not detected” and the “metabolites in plasma or urine (QTOF LCMS)” value ([2]; after i.v. 4.5 mg/kg) was “none of the metabolites of panduratin A were detected in plasma or urine”. The pIC50 (SARS-CoV-2) was 6.09, the “unchanged panduratin A excreted in urine” value [3, 6] was 2 % of the administered dose and the “unchanged panduratin A excreted via feces” value [3, 6] was 25 % of the administered dose. The “unchanged panduratin A excreted in urine” value ([3]; single oral administration, 0–72 h) was ~1 % of the administered dose, the “unchanged panduratin A excreted in feces, over the experimental groups” value ([3]; summary over i.v. and oral groups) was 20–30 % of the administered dose and 22–60 % of the administered dose and the pIC50 (Nitric oxide) was 6.76. The pIC50 (HIV-1 protease) was 4.73, the BCS class [4] was “BCS class II” and the pIC50 (prostaglandin E2) was 7.71.
